Measurements reported in ChEMBL document CHEMBL2331205, “Anti-hepatitis B virus and anti-cancer activities of novel isoflavone analogs” (Eur J Med Chem, 2013).
pIC50: −log10 of the molar value.

Assays:
[1] = Growth inhibition of human L02 cells after 48 hrs by MTT assay; assay type: functional, cell-based; settings: L02, 48 h
Summary of the method: (§1)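 Cells seeded at 8000/well, treated 24 h later in duplicate with a range of concentrations (DMSO stock 10 g/L diluted in fresh medium), 48 h at 37 °C, 5% CO2. MTT (5 mg/ml in PBS) added for 4 h, formazan dissolved in DMSO, absorbance read at 570 nm. IC50 is the concentration giving 50% survival.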

HeLa = test: Growth inhibition of human HeLa cells after 48 hrs by MTT assay; assay type: functional, cell-based; summary of the method: as §1
[2] = Selectivity index, ratio of CC50 for human HepG2(2.2.15) cells to IC50 for HBV infected in human HepG2(2.2.15) cells assessed as inhibition of HBeAg production; assay type: functional
Summary of the method: (§2)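 Selectivity index calculated as CC50 in HepG2 2.2.15 cells (MTT, 9-day exposure) divided by IC50 for HBeAg or HBsAg reduction (ELISA of 9-day supernatants).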

[3] = Growth inhibition of human QGY7701 cells after 48 hrs by MTT assay; assay type: functional; settings: QGY7701, 48 h; summary of the method: as §1
Hepatitis B virus [4] = test: Antiviral activity against HBV infected in human HepG2(2.2.15) cells assessed as inhibition of HBsAg production after 9 days by ELISA; assay type: functional, organism-based; settings: HepG2 2.2.15, 216 h
Summary of the method: (§3)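 HepG2 2.2.15 cells (HBV-producing) given a range of compound concentrations for nine days; culture supernatants collected and HBsAg or HBeAg levels measured by ELISA. IC50 taken as the concentration giving 50% inhibition of antigen level.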

[5] = Selectivity index, ratio of CC50 for human HepG2(2.2.15) cells to IC50 for HBV infected in human HepG2(2.2.15) cells assessed as inhibition of viral replication; assay type: functional
Summary of the method: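 Selectivity index calculated as CC50 in HepG2 2.2.15 cells (MTT, 9-day exposure) divided by IC50 for HBV DNA reduction measured by fluorescence PCR after 9 days.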

Huh-7 [6] = test: Growth inhibition of human HuH7 cells after 48 hrs by MTT assay; assay type: functional, cell-based; settings: Huh-7, 48 h; summary of the method: as §1
[7] = Selectivity index, ratio of CC50 for human HepG2(2.2.15) cells to IC50 for HBV infected in human HepG2(2.2.15) cells assessed as inhibition of HBsAg production; assay type: functional; summary of the method: as §2
[8] = Cytotoxicity against human HepG2(2.2.15) cells compound treated for 48 hrs followed by incubation for 9 days by MTT assay; assay type: cell-based
Summary of the method: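 HepG2 2.2.15 cells kept 48 h in plates before adding compounds (DMSO stocks serially diluted in medium), then incubated at 37 °C for 9 days. Media-only wells as blank. MTT (5 g/L) added 4 h before lysis in 10% SDS/50% DMF, pH 7.2; OD at 570 nm gives percent cell death; CC50 derived.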

Hepatitis B virus [9] = test: Antiviral activity against HBV infected in human HepG2(2.2.15) cells assessed as inhibition of HBeAg production after 9 days by ELISA; assay type: functional, organism-based; settings: HepG2 2.2.15, 216 h; summary of the method: as §3
A549 [10] = test: Growth inhibition of human A549 cells after 48 hrs by MTT assay; assay type: functional, cell-based; settings: A549, 48 h; summary of the method: as §1
Hepatitis B virus [11] = test: Antiviral activity against HBV infected in human HepG2(2.2.15) cells assessed as inhibition of viral replication after 9 days by fluorescence PCR method; assay type: functional, organism-based; settings: HepG2 2.2.15, 216 h
Summary of the method: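 HepG2 2.2.15 cells given a range of compound concentrations for nine days; HBV DNA quantified by fluorescence PCR. IC50 taken as the concentration giving 50% inhibition of HBV DNA replication.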

A549 [12] = test: Ratio of 5-Fu IC50 to compound IC50 for human A549 cells after 48 hrs by MTT assay; assay type: functional
Huh-7 [13] = test: Ratio of 5-Fu IC50 to compound IC50 for human HuH7 cells after 48 hrs by MTT assay; assay type: functional

Row | pIC50 (HeLa) | pIC50 (Hepatitis B virus [4]) | pIC50 (Huh-7 [6]) | pIC50 (Hepatitis B virus [9]) | pIC50 (A549 [10]) | pIC50 (Hepatitis B virus [11]) | SMILES | pIC50 [1] | Ratio CC50/IC50 [2] | pIC50 [3] | Ratio CC50/IC50 [5] | Ratio CC50/IC50 [7] | CC50 at 48 h [8] [µM] | Ratio IC50 (A549 [12]) | Ratio IC50 (Huh-7 [13])
1 | < 4.00 | 4.99 | 5.07 | 5.63 | < 4.00 | 5.33 | COc1ccc(CNC(=O)/C=C/c2coc3cc(O)ccc3c2=O)cc1 | < 3.70 | 306.82 | 5.00 | 152.76 | 70.25 | 718 |  | 
2 | < 4.00 | 4.84 | < 4.00 | 4.91 | 5.18 | 4.63 | O=C(/C=C/c1coc2cc(O)ccc2c1=O)NCc1ccc(F)cc1F | < 3.70 | 38.05 | < 4.00 | 20.16 | 32.34 | 470 |  | 
3 | 4.93 | < 4.00 | < 4.00 | < 4.00 | 6.33 | < 4.00 | COc1ccc2c(=O)c(/C=C/C(=O)Nc3cccc(Cl)c3)coc2c1 | < 3.70 |  | < 4.00 |  |  | 1100 | 12 | 
4 | 5.01 | 4.34 | 5.41 | 4.87 | 4.61 | 4.54 | O=C(/C=C/c1coc2cc(O)ccc2c1=O)Nc1ccccc1 | < 3.70 | 61.12 | 4.75 | 28.29 | 18.02 | 821 |  | 4
5 | < 4.00 | 4.78 | < 4.00 | 4.72 | 4.76 | 4.85 | Cc1ccc(CNC(=O)/C=C/c2coc3cc(O)ccc3c2=O)cc1 | < 3.70 | 26.16 | 4.60 | 35.31 | 30.27 | 501 |  | 
6 | < 4.00 | 4.04 | 4.43 | 4.68 | < 4.00 | 4.17 | COc1ccc2c(=O)c(/C=C/C(=O)Nc3ccc(Cl)cc3)coc2c1 | < 3.70 | 12.97 | < 4.00 | 4.03 | 2.96 | 272 |  | 
7 | < 4.00 | 4.85 | 5.12 | 4.84 | 4.65 | 4.61 | COc1ccc(CNC(=O)/C=C/c2coc3cc(OC)ccc3c2=O)cc1 | < 3.70 | 2.98 | 4.80 | 1.77 | 3.08 | 43 |  | 
